Measurements: ChEMBL document CHEMBL1125774, “3-Methyl-2H-1-benzopyran potassium channel activators” (J Med Chem, 1991)

Columns and labels:
Type in all cases: functional
Oryctolagus cuniculus [1] = species on record: Oryctolagus cuniculus; assay: Compound measured for hyperpolarization of smooth muscle cells of the rabbit main pulmonary artery at concentration 100 uM.
Summary of the method: (§1)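 Rabbit main pulmonary artery strips; intracellular glass microelectrode recording of smooth muscle membrane potential after 60 min equilibration. Baseline taken as potential reached with 1 µM noradrenaline. Bath medium exchanged for solutions of increasing compound concentration. At least four cells measured per concentration. Value is hyperpolarization (ΔmV) at the stated concentration, averaged over two preparations.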

Sus scrofa = species on record: Sus scrofa; assay: Relaxing effect determined by measuring inhibition of acetylcholine-induced contractions in pig coronary arteries.
Summary of the method: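 Pig coronary artery rings from slaughterhouse hearts, resting tension 2 g, isometric force recording. Control acetylcholine contraction repeated every 45 min for three or four cycles, with the last cycle as predrug value. Rising compound concentrations added 30 min before agonist; a solvent ring served as time control.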

Oryctolagus cuniculus [2] = species on record: Oryctolagus cuniculus; assay: Compound measured for hyperpolarization of smooth muscle cells of the rabbit main pulmonary artery at concentration 1 uM.; summary of the method: as §1
Oryctolagus cuniculus [3] = species on record: Oryctolagus cuniculus; assay: Relaxing effect by measuring inhibition of noradrenaline-induced contractions in rabbit main pulmonary arteries
Summary of the method: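 Rabbit pulmonary artery rings 5 mm wide, resting tension 2 g, equilibrated 60–90 min, isometric force recording. Rings contracted with 0.7-1 µM noradrenaline (about 80% of maximal response). Once force was stable, compound added cumulatively in 0.5 log increments. IC50 (50% inhibition) determined graphically for each experiment and reported as geometric mean with 95% confidence limits.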

Oryctolagus cuniculus [4] = species on record: Oryctolagus cuniculus; assay: Drug concentration required to induce half maximal hyperpolarization in rabbit main pulmonary arteries
Summary of the method: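 Rabbit main pulmonary artery strips, 60 min equilibration, predepolarized with 1 µM noradrenaline. Membrane potential recorded intracellularly with glass microelectrodes in at least four cells per concentration while compound concentration was raised by bath exchange. EC50 is the concentration giving half-maximal hyperpolarization, taken from concentration/response curves.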

Oryctolagus cuniculus [5] = species on record: Oryctolagus cuniculus; assay: Compound measured for hyperpolarization of smooth muscle cells of the rabbit main pulmonary artery at concentration 0.1 uM.; summary of the method: as §1
Oryctolagus cuniculus [6] = species on record: Oryctolagus cuniculus; assay: Compound measured for hyperpolarization of smooth muscle cells of the rabbit main pulmonary artery at concentration 10 uM.; summary of the method: as §1
Oryctolagus cuniculus [7] = species on record: Oryctolagus cuniculus; assay: Compound measured for hyperpolarization of smooth muscle cells of the rabbit main pulmonary artery at concentration 4 uM.; conditions: in the assay text read “10 uM” for “4 uM”; summary of the method: as §1
Oryctolagus cuniculus [8] = species on record: Oryctolagus cuniculus; assay: Compound measured for hyperpolarization of smooth muscle cells of the rabbit main pulmonary artery at concentration 3 uM.; summary of the method: as §1

Row | SMILES | Delta mV (Oryctolagus cuniculus [1]) | IC50 (Sus scrofa) [nM] | also measured
1 | CC1(C)Oc2ccc(C#N)cc2[C@@H](n2ccccc2=O)[C@]1(C)O | 19 | > 100000 | –
2 | C[C@H]1[C@H](n2ccccc2=O)c2cc(C#N)ccc2OC1(C)C | – | > 100000 | Delta mV (Oryctolagus cuniculus [2]): 10
3 | CC1(C)Oc2ccc(C#N)cc2[C@@H](Oc2ccc(=O)[nH]n2)[C@]1(C)O | – | 6 | IC50 (Oryctolagus cuniculus [3]): 2 nM; EC50 (Oryctolagus cuniculus [4]): 3 nM; Delta mV (Oryctolagus cuniculus [5]): 29
4 | CC1(C)Oc2ccc(C#N)cc2[C@H](Oc2ccc(=O)[nH]n2)[C@@]1(C)O | 20 | – | –
5 | CC1(C)Oc2ccc(C#N)cc2[C@@H](Oc2ccc(=O)[nH]n2)[C@@]1(O)Cc1ccccc1 | 6 | > 100000 | –
6 | CC1(C)Oc2ccc(C#N)cc2[C@@H](On2ccccc2=O)[C@]1(C)O | 21 | > 100000 | –
7 | CC1(C)Oc2ccc(C#N)cc2[C@@H](Oc2ccccn2)[C@]1(C)O | 25 | 6000 | –
8 | CC1(C)Oc2ccc(C#N)cc2[C@]2(n3ccccc3=O)O[C@]12C | 10 | > 100000 | –
9 | CC1(C)Oc2ccc([N+](=O)[O-])cc2[C@@H](n2ccccc2=O)[C@]1(C)O | – | 20000 | Delta mV (Oryctolagus cuniculus [6]): 22
10 | CC1(C)Oc2ccc(C#N)cc2[C@@H](Oc2ccnc(O)c2)[C@]1(C)O | – | 4 | Delta mV (Oryctolagus cuniculus [5]): 35
11 | CC1(C)Oc2ccc(C#N)cc2[C@@H](Nn2ccccc2=O)[C@]1(C)O | 12 | > 100000 | –
12 | CC1(C)Oc2ccc(C#N)cc2[C@@H](n2nc(N)ccc2=O)[C@]1(C)O | 13 | 40000 | –
13 | C[C@]1(O)[C@H](n2ccccc2=O)c2cc(C#N)ccc2OC12CCCCC2 | 3 | 20000 | –
14 | CC1(C)Oc2ccc(C#N)cc2[C@@H](N2CCCC2=O)[C@]1(C)O | – | 4000 | Delta mV (Oryctolagus cuniculus [7]): 23
15 | CCOC[C@]1(O)[C@H](Oc2ccc(=O)[nH]n2)c2cc(C#N)ccc2OC1(C)C | 12 | 50000 | –
16 | CCn1nc(O[C@@H]2c3cc(C#N)ccc3OC(C)(C)[C@@]2(C)O)ccc1=O | – | 7 | Delta mV (Oryctolagus cuniculus [5]): 22
17 | CC1(C)Oc2ccc(C#N)cc2[C@@H](Oc2ccc(=O)[nH]n2)[C@@]1(O)CO | – | 700 | Delta mV (Oryctolagus cuniculus [8]): 32
18 | CC1(C)Oc2ccc(C#N)cc2[C@@H](OC2=CC(=O)CC2)[C@]1(C)O | – | 20 | Delta mV (Oryctolagus cuniculus [2]): 25
19 | CC1(C)Oc2ccc([N+](=O)[O-])cc2[C@@H](Oc2ccc(=O)[nH]n2)[C@]1(C)O | – | 20 | Delta mV (Oryctolagus cuniculus [5]): 24
20 | CC1(C)Oc2ccc(C#N)cc2[C@@H](n2ccccc2=O)[C@@H]1O | – | – | IC50 (Oryctolagus cuniculus [3]): 174 nM; Delta mV (Oryctolagus cuniculus [2]): 34; EC50 (Oryctolagus cuniculus [4]): 105 nM
21 | Cn1nc(O[C@@H]2c3cc(C#N)ccc3OC(C)(C)[C@@]2(C)O)ccc1=O | – | 30 | Delta mV (Oryctolagus cuniculus [5]): 24
22 | CC1(C)Oc2ccc(C#N)cc2[C@@H](Oc2ccc(=O)[nH]n2)[C@@]1(O)COCc1ccccc1 | 16 | > 100000 | –
23 | C[C@]1(O)[C@H](Oc2ccc(=O)[nH]n2)c2cc(C#N)ccc2OC12CCCCC2 | 26 | 80000 | –
24 | Cn1nc(N[C@@H]2c3cc(C#N)ccc3OC(C)(C)[C@@]2(C)O)ccc1=O | – | 20 | Delta mV (Oryctolagus cuniculus [5]): 34
25 | CC1=C(n2ccccc2=O)c2cc(C#N)ccc2OC1(C)C | 29 | 5000 | –
26 | Cn1nc(O[C@@H]2c3cc(C#N)ccc3OC(C)(C)[C@H]2O)ccc1=O | – | 50 | IC50 (Oryctolagus cuniculus [3]): 26 nM; EC50 (Oryctolagus cuniculus [4]): 11 nM; Delta mV (Oryctolagus cuniculus [5]): 29
27 | CC1=C(N2CCCC2=O)c2cc(C#N)ccc2OC1(C)C | 29 | > 100000 | –
28 | CC1(C)C=C(n2ccccc2=O)c2cc(C#N)ccc2O1 [BIMAKALIM] | – | 50 | IC50 (Oryctolagus cuniculus [3]): 57 nM; EC50 (Oryctolagus cuniculus [4]): 27 nM; Delta mV (Oryctolagus cuniculus [5]): 23
29 | CC1(C)Oc2ccc(C#N)cc2C(N2CCCC2=O)C1O (stereo unspecified) [CROMAKALIM] | – | 700 | Delta mV (Oryctolagus cuniculus [8]): 28; IC50 (Oryctolagus cuniculus [3]): 420 nM; EC50 (Oryctolagus cuniculus [4]): 263 nM
